S100A4 inh HTS – blocks human S100A4 binding to myosin IIA peptide | AID 652163 | hit rate 0.14% among 360,000 | P26447 | inhibition, % at 10.7 µM | S100A4/TAMRA-MyoIIA peptide fluorescence polarization;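 active means mean inhibition of at least 70% across replicates, with every replicate also reaching that level; inconclusive means mean inhibition reaches 70% but some replicates fall short; inactive means mean inhibition below 70%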
Target sequence (P26447 whole entry, looked up): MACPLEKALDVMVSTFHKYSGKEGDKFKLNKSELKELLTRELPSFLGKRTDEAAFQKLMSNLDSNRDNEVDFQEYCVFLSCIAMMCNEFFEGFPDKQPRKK
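Test system: S100A4 monomer protein. Medium: HEPES buffer with Ca2+, pH 7.2. Reagent: fluorescent myosin IIA peptide, 5 nM. Compound dosing: single-point compound testing. Timing: 5 min between mix addition and reading. Benchmarks: DMSO neutral and TFP positive wells.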
INS-1E GSIS act – GLuc luminescence reporter in INS-1E cells, primary screen for activators of glucose-dependent secretion of insulin | hit rate 0.61% among 370,000 | AID 743287 | INS-1E GLuc reporter insulin secretion, 2-3 h | activation, % at 16.6 µM;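 active means lowest replicate activation of at least 40%, so every replicate reaches that level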;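 further: 0% = median of neutral control wells and 100% = median of IBMX positive control wells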
ERp5 block – inhibitors of human ERp5; AID 651711; inhibition, % at 9.99 µM; ERp5 insulin aggregation, absorbance 650 nm, 90 min; hit rate 0.05% among 350,000;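 active means mean replicate inhibition above about 25%, with every replicate also reaching it, limit read from the data, passing the limit was not always enough; inconclusive means only one of those two criteria met; inactive means neither criterion met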
SIRT5 block – blocks human SIRT5 desuccinylation of peptide; Q9NXA8; Purified SirT5, succinyl-peptide AMC, trypsin-coupled fluorescence; inhibition, % at 15 µM; hit rate 1.1% among 330,000; AID 652115; in the data active means inhibition above about 15%; inconclusive means no clear call, values can overlap the other calls
PDI inh – inhibitors of human protein disulfide isomerase. PDI insulin aggregation turbidity, A650, 90 min. inhibition, % at 10 µM. hit rate 0.052% among 350,000. AID 588391;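 active means mean inhibition across replicates of 30% or more, whatever share of single replicates reach that level; inconclusive means mean inhibition below 30% while every single replicate reaches 30%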
Target sequence (P07237 whole entry, looked up): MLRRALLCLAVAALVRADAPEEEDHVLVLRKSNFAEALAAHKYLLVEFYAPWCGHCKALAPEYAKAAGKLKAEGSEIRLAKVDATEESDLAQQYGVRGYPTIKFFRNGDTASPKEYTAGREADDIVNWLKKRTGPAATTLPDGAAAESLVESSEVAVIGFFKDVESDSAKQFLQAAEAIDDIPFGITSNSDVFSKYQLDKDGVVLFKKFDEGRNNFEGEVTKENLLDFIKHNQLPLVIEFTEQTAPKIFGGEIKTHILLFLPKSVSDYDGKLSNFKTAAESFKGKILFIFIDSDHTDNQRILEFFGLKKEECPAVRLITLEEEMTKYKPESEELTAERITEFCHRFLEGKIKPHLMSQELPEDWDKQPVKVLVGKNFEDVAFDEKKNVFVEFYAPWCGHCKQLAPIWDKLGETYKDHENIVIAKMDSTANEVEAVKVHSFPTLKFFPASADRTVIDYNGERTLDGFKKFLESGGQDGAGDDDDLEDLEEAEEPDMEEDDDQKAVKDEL
Active calls of the source: *; ? = inconclusive; · = not tested or not shown. The list is not random: actives were taken first. Their share in the collection is about 1.5%.

SMILES	S100A4 inh HTS	INS-1E GSIS act	ERp5 block	SIRT5 block	PDI inh
C[C@H]1CN([C@@H](C)CO)C(=O)Cc2cc(NS(=O)(=O)c3cn(C)cn3)ccc2O[C@H]1CN(C)S(=O)(=O)c1ccc(Cl)cc1	14	9	-6	3	·
C[C@H](CO)N1C[C@H](C)[C@@H](CN(C)C(=O)CCCN(C)C)OCCCC[C@H](C)Oc2ccc(NS(=O)(=O)c3ccc(F)cc3)cc2C1=O	6	7	-2	-1	·
Cn1c(=NC(=O)c2ccc(S(=O)(=O)N3CCCc4ccccc43)cc2)sc2cc(S(C)(=O)=O)ccc21	·	-9	·	·	-4
COc1ccc([C@@H]2CC=CC[C@H](C)Oc3ccccc3C(=O)N(C)[C@@H](C(C)C)C(=O)N2)c(OC)c1 (mixture of isomers)	·	-16	·	·	·
O=C(C[C@@H]1C[C@@H]2c3cc(NC(=O)Nc4ccccc4F)ccc3O[C@@H]2[C@H](CO)O1)NCC1CC1	13	12	-1	4	·
C[C@H]1CN([C@@H](C)CO)S(=O)(=O)c2ccc(-c3cncnc3)cc2O[C@H]1CN(C)Cc1ccccn1	3	·	5	-0.3*	·
CCCCCn1c(SCC(=O)OC)nc2c1c(=O)[nH]c(=O)n2C	-5	68*	1	10	·
Nn1c(-c2ccccc2)nc2cc(Cl)ccc2c1=O	4	6	3	-3	-9
CCSc1nc(N)c(C#N)c(-c2ccco2)c1C#N	·	·	·	·	7
COCCNc1nc(NC(C)C)nc2ccsc12	-8	82*	-7	·	-7
COc1cc(/C=C2/C(C)=C(C#N)c3nc(N)c(C#N)c(C)c32)ccc1OCC(=O)O	-25	-2	3	9	·
C[C@H]([C@H](O)c1ccccc1)N(C)C(=O)CN	14	-6	2	21*	-1
COCCNc1nc(Oc2cccc(F)c2)c2sccc2n1	-24	11	0	·	16
C[C@H]1CN([C@@H](C)CO)C(=O)c2cc(-c3ccc(F)cc3)cnc2O[C@H]1CN(C)C(=O)Nc1ccccc1F	6	-4	3	2	·
S=C(NCc1ccccc1)Nc1ccc2cn[nH]c2c1	1	40*	-1	-1	-2
CCCCN(C)CCNC(=O)c1ccc(Cn2c(=S)[nH]c3ccc(Br)cc3c2=O)cc1	-8	-4	3	49*	4
COc1ccc(CCNC(=O)Cc2ccc3c(c2)OCO3)cc1OC	·	102*	·	·	-4
C=CCn1c(=NC(=O)c2cc(Cl)sc2Cl)sc2cc(S(N)(=O)=O)ccc21	·	44*	·	·	-1
O=C(O)COc1ccccc1-c1ccccc1	1	41*	2	-1	-1
C[C@@H](NC(=O)C[C@@H]1C=C[C@@H](NC(=O)C2CCC2)[C@H](CO)O1)c1ccccc1	0	-1	0	2	·
Cc1ccc(S(=O)(=O)N2[C@@H](c3ccccc3)C(C(=O)O)=CC[C@H]2c2ccc(Cl)cc2)cc1	-2	-10	-5	26*	8
O=C(N[C@@H]1C=C[C@@H](CC(=O)N2CCc3ccccc3C2)O[C@@H]1CO)C1CC1	?	-1	0	8	·
Cc1ccc(NC(=O)CNC(=O)c2sc3ccccc3c2Cl)nc1	8	70*	-11	-3	0
CCSc1ncc(Cl)c(C(=O)Nc2ccccc2C)n1	-1	9	1	33*	1
C[C@@H]1CN([C@@H](C)CO)C(=O)c2cccc(NC(=O)c3ccncc3)c2O[C@H]1CN(C)Cc1ccccc1	-11	10	4	23*	·
SMILES	S100A4 inh HTS	INS-1E GSIS act	ERp5 block	SIRT5 block	PDI inh
Cc1ccc2nc(SC(C)C(=O)N3CC(C)OC(C)C3)[nH]c2c1 (stereo not drawn)	3	2	-12	22*	-4
COc1ccc(CN2CC3(CN(C(=O)c4ccccc4)C3)c3c([nH]c4cc(OC)ccc34)[C@H]2CO)cc1	73*	43	1	1	·
CCOC(=O)c1c(CSc2ccsc2)n(C)c2cc(Br)c(O)c(CN(C)C)c12	-2	-35	10	20*	-13
CCOc1ccccc1CNC(=O)CNC(=O)c1cccs1	·	·	·	·	8
O=C(O)CC1(O)C(=O)N(Cc2ccccc2)c2ccccc21 (stereo not drawn)	-4	-3	-5	2	2
COC(=O)c1cc(OC)c(OC)cc1NC(=O)c1ccccc1	·	-5	·	·	17
CCOC(=O)c1sc2ncn(/N=C/c3cccnc3)c(=O)c2c1C	·	52*	·	·	2
CC(C)=CCN1CCN(Cc2cn(C(C)C)c3ccccc23)CC1CCO (stereo not drawn)	-4	-10	-2	22*	13
CO[C@H]1CN(C)C(=O)c2cc(NC(=O)CC(F)(F)F)ccc2OC[C@H](C)N(C(C)=O)C[C@@H]1C	-6	-12	-5	16*	·
COc1ccc(NC(=O)COC(=O)CCCC2=NS(=O)(=O)c3ccccc3N2)cc1	3	1	0	-1	0
Cc1cccc(Oc2ccc(NS(=O)(=O)c3ccc(C)c(C(=O)O)c3)cc2)c1	-9	1	26*	-4	6
Cc1ccc(-c2cnc3c(c2)C(=O)N([C@@H](C)CO)C[C@@H](C)[C@@H](CN(C)CC2CC2)O3)cc1	0	21	-2	16*	·
O=C1CN(Cc2ccccc2)C[C@@H]2[C@H](c3ccc(-c4ccccc4)cc3)[C@H](CO)N12	-39	9	2	22*	·
Cc1cc(=O)[nH]c(SCc2cn3ccccc3n2)n1	1	73*	-2	-15	9
C[C@@H]1CN([C@H](C)CO)C(=O)c2cc(C3=CCCC3)cnc2O[C@@H]1CN(C)C(=O)c1ccncc1	-16	9	0	-4	·
CCCN1[C@@H]2c3ccc(C4=CCCC4)c(=O)n3C[C@@H]2[C@@H](CO)[C@@H]1C(=O)NCC	-2	20	-2	18*	·
Cc1cc(C(=O)Nc2cccc3c2O[C@@H](CN(C)Cc2ccc4c(c2)OCO4)[C@@H](C)CN([C@H](C)CO)C3=O)n(C)n1	2	2	2	-1	·
CS(=O)(=O)N1CCCCC1c1cc(C(=O)Nc2cccc3c2CCCC3)no1 (stereo not drawn)	-9	54*	4	·	-4
C[C@H](CO)N1C[C@H](C)[C@@H](CN(C)C)OCCCC[C@H](C)Oc2ccc(NC(=O)Cc3ccccc3)cc2C1=O	-17	-3	1	-3	·
O=C(CCc1ccccc1)NNC(=O)COc1ccccc1Cl	4	137*	-5	5	-5
Cc1nc(NC(=O)C2CC2)sc1C(=O)NC1CCCCC1	-4	16	-6	-3	1
